Measurements: ChEMBL document CHEMBL1130136, “Novel biological response modifiers: phthalimides with tumor necrosis factor-alpha production-regulating activity” (J Med Chem, 1997)
Values after ≈ are worked out from the molar mass of the structure shown.

system: WI-38; experiment: The cytotoxicity of the compounds assessed using human embryonic lung fibroblast WI-38 cells at (83 micro M); type: functional, cell-based
Method in brief: (§1)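 WI-38 human embryonic lung fibroblasts (5 × 10³ cells/well) in RPMI1640 + 10% FCS were exposed to graded concentrations of compound for 48 h at 37 °C. Viability was read by WST-1 with 1-methoxy PMS (2 h, 37 °C; absorbance at 450 nm). IC50 was reported in μg/mL, with the μM equivalent in parentheses.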

Compound | IC50 [µg/mL]
C[C@@H](c1ccccc1)N1C(=O)c2c(F)c(F)c(F)c(F)c2C1=O | 26.8 (≈ 82.9 µM)

system: HL-60; experiment: Tumor necrosis factor-alpha production in human leukemia cell line (HL-60) stimulated with 50 nM okadaic acid (OA), at 30 uMolar.; type: functional
Method in brief: (§2)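 HL-60 cells at 5 × 10⁵/mL in RPMI1640 + 10% FBS were co-treated with 30 μM test compound and either 10 nM TPA or 50 nM OA for 16 h at 37 °C. Culture-medium TNF-α was measured by ELISA and expressed as % of inducer-alone control. Cell counts were taken at harvest. Assays were run in duplicate or triplicate (mean taken), at least three times.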

Compound | Amount of TNF-alpha [%]
CC(C)c1cccc(C(C)C)c1N1Cc2ccccc2C1=O | 40
CC(C)c1cccc(C(C)C)c1N1C(=O)c2ccc(O)cc2C1=O | 7
CC(C)c1cccc(C(C)C)c1N1C(=O)Cc2ccccc2C1=O | 50
CC(C)c1ccccc1N1C(=O)c2ccccc2C1=O | 105
CCCCCc1ccccc1N1C(=O)c2ccccc2C1=O | 35
CC(C)c1ccc(N2C(=O)c3ccccc3C2=O)cc1 | 33
CC(C)c1cccc(C(C)C)c1N1C(=O)c2c(Cl)c(Cl)c(Cl)c(Cl)c2C1=O | 19
COc1ccccc1N1C(=O)c2ccccc2C1=O | 21
CC/N=C1\c2ccccc2C(=O)N1c1c(C(C)C)cccc1C(C)C | 75
CCc1cccc(C)c1N1C(=O)c2ccccc2C1=O | 82
CC(C)c1cccc(C(C)C)c1N1C(=O)c2ccccc2C1=S | 0
C/N=C1\c2ccccc2C(=O)N1c1c(C(C)C)cccc1C(C)C | 37
CCc1cccc(CC)c1N1C(=O)c2ccccc2C1=O | 53
CC(C)c1cccc(C(C)C)c1N1C(=O)c2cccc(O)c2C1=O | 64
CC(C)c1cccc(C(C)C)c1N1C(=O)c2ccccc2C1=O | 21
Cc1cccc(C)c1N1C(=O)c2ccccc2C1=O | 40
CC(C)c1cccc(C(C)C)c1N1C(=O)c2cc3ccccc3cc2C1=O | 48
Cc1ccccc1N1C(=O)c2ccccc2C1=O | 68
CC(C)c1cccc(C(C)C)c1N1C(=O)c2cccc(N)c2C1=O | 21
CC(C)c1cccc(C(C)C)c1N1C(=O)c2ccc(N)cc2C1=O | 28
CC(C)c1cccc(C(C)C)c1N1C(=O)c2cccc([N+](=O)[O-])c2C1=O | 54
CC(C)c1cccc(C(C)C)c1N1C(=O)c2ccc([N+](=O)[O-])cc2C1=O | 54
Cc1cc(C)cc(N2C(=O)c3ccccc3C2=O)c1 | 89

system: WI-38; experiment: The cytotoxicity of the compounds assessed using human embryonic lung fibroblast WI-38 cells at (95 micro M); type: functional, cell-based; method in brief: as §1

Compound | IC50 [µg/mL]
CC(C)c1cccc(C(C)C)c1N1C(=O)c2ccccc2C1=S | 30.8 (≈ 95.2 µM)

system: HL-60; experiment: Amount of tumor necrosis factor-alpha produced by human leukemia cell line (HL-60) stimulated with 10 nM12-O-tetradecanoylphorbol 13-acetate (TPA) at 0.3 uM, measured by ELISA; type: functional
Method in brief: (§3)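 HL-60 cells (2.5 × 10⁵ in 0.5 mL, i.e. 5 × 10⁵/mL), growing exponentially in RPMI1640 + 10% FBS, were exposed to 10 nM TPA or 50 nM OA together with 0.3 μM test compound for 16 h at 37 °C. Secreted TNF-α was quantified by ELISA and expressed as % of inducer-alone production. Each run was done in duplicate or triplicate (mean taken) and repeated at least three times.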

Compound | Amount of TNF-alpha [%]
C[C@@H](c1ccccc1)N1C(=O)c2c(F)c(F)c(F)c(F)c2C1=O | 143

system: WI-38; experiment: The cytotoxicity of the compounds assessed using human embryonic lung fibroblast WI-38 cells at (148 micro M); type: functional, cell-based; method in brief: as §1

Compound | IC50 [µg/mL]
CC(C)c1cccc(C(C)C)c1N1Cc2ccccc2C1=O | 43.1 (≈ 147 µM)

system: HL-60; experiment: Tumor necrosis factor-alpha production in human leukemia cell line (HL-60) stimulated with 10 nM 12-O-tetradecanoylphorbol 13-acetate (TPA) at 30 uMolar.; type: functional; method in brief: as §2

Compound | Amount of TNF-alpha [%]
CC(C)c1cccc(C(C)C)c1N1Cc2ccccc2C1=O | 214
CC(C)c1cccc(C(C)C)c1N1C(=O)c2ccc(O)cc2C1=O | 153
CC(C)c1cccc(C(C)C)c1N1C(=O)Cc2ccccc2C1=O | 268
CC(C)c1ccccc1N1C(=O)c2ccccc2C1=O | 158
CCCCCc1ccccc1N1C(=O)c2ccccc2C1=O | 151
CC(C)c1ccc(N2C(=O)c3ccccc3C2=O)cc1 | 139
CC(C)c1cccc(C(C)C)c1N1C(=O)c2c(Cl)c(Cl)c(Cl)c(Cl)c2C1=O | 250
COc1ccccc1N1C(=O)c2ccccc2C1=O | 95
CC/N=C1\c2ccccc2C(=O)N1c1c(C(C)C)cccc1C(C)C | 138
CCc1cccc(C)c1N1C(=O)c2ccccc2C1=O | 188
CC(C)c1cccc(C(C)C)c1N1C(=O)c2ccccc2C1=S | 1252
C/N=C1\c2ccccc2C(=O)N1c1c(C(C)C)cccc1C(C)C | 134
CCc1cccc(CC)c1N1C(=O)c2ccccc2C1=O | 453
CC(C)c1cccc(C(C)C)c1N1C(=O)c2cccc(O)c2C1=O | 239
CC(C)c1cccc(C(C)C)c1N1C(=O)c2ccccc2C1=O | 602
Cc1cccc(C)c1N1C(=O)c2ccccc2C1=O | 161
CC(C)c1cccc(C(C)C)c1N1C(=O)c2cc3ccccc3cc2C1=O | 144
Cc1ccccc1N1C(=O)c2ccccc2C1=O | 100
CC(C)c1cccc(C(C)C)c1N1C(=O)c2cccc(N)c2C1=O | 248
CC(C)c1cccc(C(C)C)c1N1C(=O)c2ccc(N)cc2C1=O | 242
CC(C)c1cccc(C(C)C)c1N1C(=O)c2cccc([N+](=O)[O-])c2C1=O | 792
CC(C)c1cccc(C(C)C)c1N1C(=O)c2ccc([N+](=O)[O-])cc2C1=O | 683
Cc1cc(C)cc(N2C(=O)c3ccccc3C2=O)c1 | 136

system: WI-38; experiment: The cytotoxicity of the compounds assessed using human embryonic lung fibroblast WI-38 cells at (136 micro M); type: functional, cell-based; method in brief: as §1

Compound | IC50 [µg/mL]
CCc1cccc(CC)c1N1C(=O)c2ccccc2C1=O | 38 (≈ 136 µM)

system: WI-38; experiment: The cytotoxicity of the compounds assessed using human embryonic lung fibroblast WI-38 cells at (264 micro M); type: functional, cell-based; method in brief: as §1

Compound | IC50 [µg/mL]
CC(C)c1cccc(C(C)C)c1N1C(=O)c2cccc([N+](=O)[O-])c2C1=O | 93.1 (≈ 264 µM)

system: WI-38; experiment: The cytotoxicity of the compounds assessed using human embryonic lung fibroblast WI-38 cells at (39 micro M); type: functional, cell-based; method in brief: as §1

Compound | IC50 [µg/mL]
CC(C)c1cccc(C(C)C)c1N1C(=O)c2ccc(O)cc2C1=O | 12.7 (≈ 39.3 µM)

system: HL-60; experiment: Inhibition of 50 nM okadaic acid induced tumor necrosis factor-alpha production in human leukemia cell line (HL-60) by 0.3 uM.; type: functional; method in brief: as §3

Compound | Amount of TNF-alpha [%]
C[C@@H](c1ccccc1)N1C(=O)c2c(F)c(F)c(F)c(F)c2C1=O | 70

system: WI-38; experiment: The cytotoxicity of the compounds assessed using human embryonic lung fibroblast WI-38 cells at (99 micro M); type: functional, cell-based; method in brief: as §1

Compound | IC50 [µg/mL]
CCc1cccc(C)c1N1C(=O)c2ccccc2C1=O | 26.2 (≈ 98.8 µM)

system: WI-38; experiment: The cytotoxicity of the compounds assessed using human embryonic lung fibroblast WI-38 cells at (25 micro M); type: functional, cell-based; method in brief: as §1

Compound | IC50 [µg/mL]
CC(C)c1cccc(C(C)C)c1N1C(=O)c2cccc(N)c2C1=O | 8.1 (≈ 25.1 µM)

system: WI-38; experiment: In vitro cytotoxicity against human embryonic lung fibroblast WI-38 cells.; type: functional, cell-based; method in brief: as §1

Compound | IC50 [µg/mL]
CC(C)c1cccc(C(C)C)c1N1C(=O)Cc2ccccc2C1=O | > 100
CC(C)c1ccccc1N1C(=O)c2ccccc2C1=O | > 100
CCCCCc1ccccc1N1C(=O)c2ccccc2C1=O | > 100
CC(C)c1ccc(N2C(=O)c3ccccc3C2=O)cc1 | > 100
CC(C)c1cccc(C(C)C)c1N1C(=O)c2c(Cl)c(Cl)c(Cl)c(Cl)c2C1=O | > 100
COc1ccccc1N1C(=O)c2ccccc2C1=O | > 100
CC(C)c1cccc(C(C)C)c1N1C(=O)c2cccc(O)c2C1=O | > 100
CC(C)c1cccc(C(C)C)c1N1C(=O)c2ccccc2C1=O | > 100
Cc1cccc(C)c1N1C(=O)c2ccccc2C1=O | > 100
CC(C)c1cccc(C(C)C)c1N1C(=O)c2cc3ccccc3cc2C1=O | > 100
Cc1ccccc1N1C(=O)c2ccccc2C1=O | > 100
Cc1cc(C)cc(N2C(=O)c3ccccc3C2=O)c1 | > 100

system: WI-38; experiment: The cytotoxicity of the compounds assessed using human embryonic lung fibroblast WI-38 cells at (121 micro M); type: functional, cell-based; method in brief: as §1

Compound | IC50 [µg/mL]
CC(C)c1cccc(C(C)C)c1N1C(=O)c2ccc([N+](=O)[O-])cc2C1=O | 42.7 (≈ 121 µM)

system: WI-38; experiment: The cytotoxicity of the compounds assessed using human embryonic lung fibroblast WI-38 cells at (53 micro M); type: functional, cell-based; method in brief: as §1

Compound | IC50 [µg/mL]
CC(C)c1cccc(C(C)C)c1N1C(=O)c2ccc(N)cc2C1=O | 17.4 (≈ 54 µM)
